# Experimental data published in ChEMBL document CHEMBL4364257, “Discovery of novel Bcr-AblT315I inhibitors with flexible linker. Part 1: Confirmation optimization of phenyl-1H-indazol-3-amine as hinge binding moiety” (Eur J Med Chem, 2019).
# Target: Proto-oncogene tyrosine-protein kinase Src (Homo sapiens, UniProt P12931)
# Assay: Inhibition of human recombinant full length N-terminal GST tagged SRC expressed in Escherichia coli using KVEKIGEGTYGVVYK-amide as substrate measured after 60 mins in presence of ATP by ADP-Glo kinase assay
# Details: not given
# In short: (§1)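 ADP-Glo luminescence format: kinase with substrate/ATP mix and inhibitor in 40 mM Tris pH 7.4, 10 mM MgCl2, 0.1 mg/mL BSA, 1 mM DTT, 60 min at 30 °C. ADP-Glo reagent 40 min at room temperature to stop and deplete ATP, then detection reagent 30 min; luminescence read.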
# Proto-oncogene tyrosine-protein kinase Src, sequence (P12931 2-536 limits assumed): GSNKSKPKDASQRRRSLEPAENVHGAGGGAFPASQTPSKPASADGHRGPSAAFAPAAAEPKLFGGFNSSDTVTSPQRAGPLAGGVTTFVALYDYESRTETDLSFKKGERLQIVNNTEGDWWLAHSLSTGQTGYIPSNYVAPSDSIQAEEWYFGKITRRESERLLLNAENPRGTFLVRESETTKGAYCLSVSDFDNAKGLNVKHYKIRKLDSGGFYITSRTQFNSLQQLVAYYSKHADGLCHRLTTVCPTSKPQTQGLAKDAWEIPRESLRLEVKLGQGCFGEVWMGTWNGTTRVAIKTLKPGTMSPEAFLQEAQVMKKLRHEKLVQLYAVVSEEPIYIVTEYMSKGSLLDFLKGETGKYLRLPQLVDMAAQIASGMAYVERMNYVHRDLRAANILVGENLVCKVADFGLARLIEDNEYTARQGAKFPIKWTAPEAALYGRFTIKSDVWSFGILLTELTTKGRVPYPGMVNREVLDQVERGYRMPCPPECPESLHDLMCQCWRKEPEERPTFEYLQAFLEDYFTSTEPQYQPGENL
row,IC50,Compound
1,15.1 µM,Nc1n[nH]c2cc(-c3ccc(C(=O)NCCNC(=O)c4ccc(Cl)c(C(F)(F)F)c4)cc3)ccc12

# Target: Bcr/Abl fusion protein (Homo sapiens, UniProt P00519)
# Assay: Inhibition of wild type BCR/ABL (unknown origin) measured after 60 mins in presence of ATP by ADP-Glo kinase assay
# Type: protein assay
# Details: not given
row,Compound,IC50
1,Nc1n[nH]c2cc(-c3ccc(C(=O)N4CCN(C(=O)c5ccc(F)cc5)CC4)cc3)ccc12,2.34 µM
2,Nc1n[nH]c2cccc(-c3ccc(C(=O)N4CCN(C(=O)c5ccc(F)cc5)CC4)cc3)c12,17.6 µM
3,CN(C)c1ccc(C(=O)N2CCN(C(=O)c3ccc(-c4ccc5c(N)n[nH]c5c4)cc3)CC2)cc1,2.54 µM
4,Nc1n[nH]c2cc(-c3ccc(C(=O)NCCNC(=O)c4ccc(F)cc4)cc3)ccc12,2.45 µM
5,CN(C)c1ccc(C(=O)NCCNC(=O)c2ccc(-c3cccc4[nH]nc(N)c34)cc2)cc1,5.75 µM
6,Nc1n[nH]c2cccc(-c3ccc(C(=O)NCCNC(=O)c4ccc(Br)cc4)cc3)c12,31.6 µM
7,CN(C)c1ccc(C(=O)N2CCN(C(=O)c3ccc(-c4cccc5[nH]nc(N)c45)cc3)CC2)cc1,4.28 µM
8,Nc1n[nH]c2cc(-c3ccc(C(=O)N4CCN(C(=O)c5ccc(Br)cc5)CC4)cc3)ccc12,6.28 µM
9,Cc1ccc(C(=O)N2CCN(C(=O)c3ccc(-c4cccc5[nH]nc(N)c45)cc3)CC2)cc1,5.85 µM
10,Nc1n[nH]c2cc(-c3ccc(C(=O)NCCNC(=O)c4ccc(Br)cc4)cc3)ccc12,2.16 µM
11,Nc1n[nH]c2cccc(-c3ccc(C(=O)NCCNC(=O)c4ccc(Cl)c(C(F)(F)F)c4)cc3)c12,0.11 µM
12,Cc1ccc(C(=O)N2CCN(C(=O)c3ccc(-c4ccc5c(N)n[nH]c5c4)cc3)CC2)cc1,32.2 µM

# More lines, now with the values ahead:
row,IC50,Compound
1,1.35 µM,Nc1n[nH]c2cccc(-c3ccc(C(=O)NCCNC(=O)c4ccc(F)cc4)cc3)c12
2,3.45 µM,CN(C)c1ccc(C(=O)NCCNC(=O)c2ccc(-c3ccc4c(N)n[nH]c4c3)cc2)cc1
3,0.38 µM,Cc1ccc(C(=O)NCCNC(=O)c2ccc(-c3ccc4c(N)n[nH]c4c3)cc2)cc1
4,7.12 µM,Nc1n[nH]c2cccc(-c3ccc(C(=O)N4CCN(C(=O)c5ccc(Br)cc5)CC4)cc3)c12
5,1.99 µM,Nc1n[nH]c2cc(-c3ccc(C(=O)N4CCN(C(=O)c5ccc(Cl)c(C(F)(F)F)c5)CC4)cc3)ccc12
6,0.043 µM,Nc1n[nH]c2cc(-c3ccc(C(=O)NCCNC(=O)c4ccc(Cl)c(C(F)(F)F)c4)cc3)ccc12
7,10.7 µM,Nc1n[nH]c2cccc(-c3ccc(C(=O)N4CCN(C(=O)c5ccc(Cl)c(C(F)(F)F)c5)CC4)cc3)c12

# Target: Bcr/Abl fusion protein (Homo sapiens, UniProt P00519, T315I)
# Assay: Inhibition of BCR/ABL T315I mutant (unknown origin) measured after 60 mins in presence of ATP by ADP-Glo kinase assay
# Type: protein assay
# Details: not given
row,Compound,IC50
1,Nc1n[nH]c2cc(-c3ccc(C(=O)N4CCN(C(=O)c5ccc(F)cc5)CC4)cc3)ccc12,8.6 µM
2,Nc1n[nH]c2cccc(-c3ccc(C(=O)N4CCN(C(=O)c5ccc(F)cc5)CC4)cc3)c12,20.9 µM
3,CN(C)c1ccc(C(=O)N2CCN(C(=O)c3ccc(-c4ccc5c(N)n[nH]c5c4)cc3)CC2)cc1,6.23 µM
4,Nc1n[nH]c2cc(-c3ccc(C(=O)NCCNC(=O)c4ccc(F)cc4)cc3)ccc12,61.2 µM
5,CN(C)c1ccc(C(=O)NCCNC(=O)c2ccc(-c3cccc4[nH]nc(N)c34)cc2)cc1,76.8 µM
6,Nc1n[nH]c2cccc(-c3ccc(C(=O)NCCNC(=O)c4ccc(Br)cc4)cc3)c12,94.8 µM
7,CN(C)c1ccc(C(=O)N2CCN(C(=O)c3ccc(-c4cccc5[nH]nc(N)c45)cc3)CC2)cc1,86.1 µM
8,Nc1n[nH]c2cc(-c3ccc(C(=O)N4CCN(C(=O)c5ccc(Br)cc5)CC4)cc3)ccc12,31.9 µM
9,Cc1ccc(C(=O)N2CCN(C(=O)c3ccc(-c4cccc5[nH]nc(N)c45)cc3)CC2)cc1,179 µM
10,Nc1n[nH]c2cc(-c3ccc(C(=O)NCCNC(=O)c4ccc(Br)cc4)cc3)ccc12,2.68 µM
11,Nc1n[nH]c2cccc(-c3ccc(C(=O)NCCNC(=O)c4ccc(Cl)c(C(F)(F)F)c4)cc3)c12,20 µM
12,Cc1ccc(C(=O)N2CCN(C(=O)c3ccc(-c4ccc5c(N)n[nH]c5c4)cc3)CC2)cc1,3.72 µM

# The next lines start with the values.
row,IC50,Compound
1,38.5 µM,Nc1n[nH]c2cccc(-c3ccc(C(=O)NCCNC(=O)c4ccc(F)cc4)cc3)c12
2,0.29 µM,CN(C)c1ccc(C(=O)NCCNC(=O)c2ccc(-c3ccc4c(N)n[nH]c4c3)cc2)cc1
3,4.3 µM,Cc1ccc(C(=O)NCCNC(=O)c2ccc(-c3ccc4c(N)n[nH]c4c3)cc2)cc1
4,1.5 µM,Nc1n[nH]c2cccc(-c3ccc(C(=O)N4CCN(C(=O)c5ccc(Br)cc5)CC4)cc3)c12
5,5.33 µM,Nc1n[nH]c2cc(-c3ccc(C(=O)N4CCN(C(=O)c5ccc(Cl)c(C(F)(F)F)c5)CC4)cc3)ccc12
6,0.17 µM,Nc1n[nH]c2cc(-c3ccc(C(=O)NCCNC(=O)c4ccc(Cl)c(C(F)(F)F)c4)cc3)ccc12
7,2.08 µM,Nc1n[nH]c2cccc(-c3ccc(C(=O)N4CCN(C(=O)c5ccc(Cl)c(C(F)(F)F)c5)CC4)cc3)c12

# System: K562
# Assay: Antiproliferative activity against human BCR/ABL positive K562 cells assessed as growth inhibition measured after 48 hrs by MTT assay
# Type: functional, cell-based
# Details: K562, 48 h
# In short: (§2)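 K562 and K562R (T315I) cells grown in RPMI 1640 + 10% FBS; 2500 cells/well seeded, 12 h at 37 °C, 5% CO2, then compounds at indicated final concentrations for 48 h. MTT 0.5 mg/mL final, 4 h at 37 °C; supernatant removed, DMSO added, absorbance at 490 nm. IC50 calculated from inhibition ratios.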
row,Compound,IC50
1,Nc1n[nH]c2cc(-c3ccc(C(=O)N4CCN(C(=O)c5ccc(F)cc5)CC4)cc3)ccc12,39.1 µM
2,Nc1n[nH]c2cccc(-c3ccc(C(=O)N4CCN(C(=O)c5ccc(F)cc5)CC4)cc3)c12,102 µM
3,CN(C)c1ccc(C(=O)N2CCN(C(=O)c3ccc(-c4ccc5c(N)n[nH]c5c4)cc3)CC2)cc1,61.2 µM
4,Nc1n[nH]c2cc(-c3ccc(C(=O)NCCNC(=O)c4ccc(F)cc4)cc3)ccc12,13.4 µM
5,CN(C)c1ccc(C(=O)NCCNC(=O)c2ccc(-c3cccc4[nH]nc(N)c34)cc2)cc1,> 150 µM
6,Nc1n[nH]c2cccc(-c3ccc(C(=O)NCCNC(=O)c4ccc(Br)cc4)cc3)c12,> 150 µM
7,CN(C)c1ccc(C(=O)N2CCN(C(=O)c3ccc(-c4cccc5[nH]nc(N)c45)cc3)CC2)cc1,> 150 µM
8,Nc1n[nH]c2cc(-c3ccc(C(=O)N4CCN(C(=O)c5ccc(Br)cc5)CC4)cc3)ccc12,11.3 µM
9,Cc1ccc(C(=O)N2CCN(C(=O)c3ccc(-c4cccc5[nH]nc(N)c45)cc3)CC2)cc1,> 150 µM
10,Nc1n[nH]c2cc(-c3ccc(C(=O)NCCNC(=O)c4ccc(Br)cc4)cc3)ccc12,14 µM
11,Nc1n[nH]c2cccc(-c3ccc(C(=O)NCCNC(=O)c4ccc(Cl)c(C(F)(F)F)c4)cc3)c12,17.1 µM
12,Cc1ccc(C(=O)N2CCN(C(=O)c3ccc(-c4ccc5c(N)n[nH]c5c4)cc3)CC2)cc1,59.3 µM

# Compounds with a lower IC50, results first:
row,IC50,Compound
1,5.93 µM,Cc1ccc(C(=O)NCCNC(=O)c2ccc(-c3cccc4[nH]nc(N)c34)cc2)cc1
2,4.26 µM,Cc1ccc(NC(=O)c2ccc(CN3CCN(C)CC3)cc2)cc1Nc1nccc(-c2cccnc2)n1 [IMATINIB]
3,9.49 µM,Nc1n[nH]c2cccc(-c3ccc(C(=O)NCCNC(=O)c4ccc(F)cc4)cc3)c12
4,7.52 µM,CN(C)c1ccc(C(=O)NCCNC(=O)c2ccc(-c3ccc4c(N)n[nH]c4c3)cc2)cc1
5,1.45 µM,Cc1ccc(C(=O)NCCNC(=O)c2ccc(-c3ccc4c(N)n[nH]c4c3)cc2)cc1
6,9.25 µM,Nc1n[nH]c2cccc(-c3ccc(C(=O)N4CCN(C(=O)c5ccc(Br)cc5)CC4)cc3)c12
7,4.84 µM,Nc1n[nH]c2cc(-c3ccc(C(=O)N4CCN(C(=O)c5ccc(Cl)c(C(F)(F)F)c5)CC4)cc3)ccc12
8,1.65 µM,Nc1n[nH]c2cc(-c3ccc(C(=O)NCCNC(=O)c4ccc(Cl)c(C(F)(F)F)c4)cc3)ccc12
9,4.9 µM,Nc1n[nH]c2cccc(-c3ccc(C(=O)N4CCN(C(=O)c5ccc(Cl)c(C(F)(F)F)c5)CC4)cc3)c12

# Target: Tyrosine-protein kinase HCK (Homo sapiens, UniProt P08631)
# Sequence (P08631 whole entry, the tested form may be a part): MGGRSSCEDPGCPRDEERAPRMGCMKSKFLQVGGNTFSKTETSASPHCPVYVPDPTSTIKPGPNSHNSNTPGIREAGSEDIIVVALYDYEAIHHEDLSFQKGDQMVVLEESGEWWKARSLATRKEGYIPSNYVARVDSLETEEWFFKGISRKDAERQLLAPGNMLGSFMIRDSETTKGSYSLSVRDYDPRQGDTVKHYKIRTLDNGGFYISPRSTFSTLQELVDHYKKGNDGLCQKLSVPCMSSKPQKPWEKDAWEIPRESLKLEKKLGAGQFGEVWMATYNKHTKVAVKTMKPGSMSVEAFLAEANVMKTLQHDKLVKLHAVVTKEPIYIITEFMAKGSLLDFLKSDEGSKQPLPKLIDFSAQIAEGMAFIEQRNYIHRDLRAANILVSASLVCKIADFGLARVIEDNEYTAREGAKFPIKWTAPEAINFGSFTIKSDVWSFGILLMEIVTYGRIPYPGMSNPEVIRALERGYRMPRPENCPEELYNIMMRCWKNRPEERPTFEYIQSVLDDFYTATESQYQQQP
# Assay: Inhibition of human recombinant N-terminal GST tagged HCK (230 to 497 residues) expressed in baculovirus infected Sf9 cells using poly (Glu,Tyr) 4:1 as substrate measured after 60 mins in presence of ATP by ADP-Glo kinase assay
# Details: not given
# In short: as §1
row,IC50,Compound
1,> 100 µM,Nc1n[nH]c2cc(-c3ccc(C(=O)NCCNC(=O)c4ccc(Cl)c(C(F)(F)F)c4)cc3)ccc12

# Target: Mitogen-activated protein kinase 14 (Homo sapiens, UniProt Q16539)
# Sequence (Q16539 whole entry): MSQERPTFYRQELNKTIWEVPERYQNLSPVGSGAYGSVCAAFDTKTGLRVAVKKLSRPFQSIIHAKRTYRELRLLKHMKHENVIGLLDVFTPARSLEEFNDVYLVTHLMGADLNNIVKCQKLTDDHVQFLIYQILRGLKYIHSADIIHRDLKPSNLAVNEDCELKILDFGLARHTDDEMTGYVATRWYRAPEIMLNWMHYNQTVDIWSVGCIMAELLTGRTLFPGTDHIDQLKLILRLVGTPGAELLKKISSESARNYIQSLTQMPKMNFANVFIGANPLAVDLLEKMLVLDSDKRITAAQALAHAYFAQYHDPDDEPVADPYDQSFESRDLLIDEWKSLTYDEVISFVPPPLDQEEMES
# Assay: Inhibition of human recombinant full length N-terminal GST tagged p38alpha expressed in baculovirus infected Sf9 cells using p38 peptide as substrate measured after 60 mins in presence of ATP by ADP-Glo kinase assay
# Details: not given
# In short: as §1
row,IC50,Compound
1,34.5 µM,Nc1n[nH]c2cc(-c3ccc(C(=O)NCCNC(=O)c4ccc(Cl)c(C(F)(F)F)c4)cc3)ccc12

# System: K-562R
# Assay: Antiproliferative activity against human K562R cells expressing BCR/ABL T315I mutant assessed as growth inhibition measured after 48 hrs by MTT assay
# Type: functional, cell-based
# Details: not given
# In short: as §2
row,IC50,Compound
1,90 µM,Cc1ccc(NC(=O)c2ccc(CN3CCN(C)CC3)cc2)cc1Nc1nccc(-c2cccnc2)n1 [IMATINIB]
2,5.42 µM,Nc1n[nH]c2cc(-c3ccc(C(=O)NCCNC(=O)c4ccc(Cl)c(C(F)(F)F)c4)cc3)ccc12

# System: HEK293
# Assay: Cytotoxicity against human HEK293 cells upto 150 uM measured after 48 hrs by MTT assay
# Type: cell-based
# Details: hek293, 48 h
# In short: (§3)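 Normal human cells (EA.hy926, Hek293) kept in DMEM + 10% FBS; 2500 cells/well, 12 h preincubation at 37 °C, 5% CO2; compound added at indicated final concentrations for 48 h. MTT at 0.5 mg/mL final for 4 h, formazan dissolved in DMSO, absorbance read at 490 nm.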
row,Compound,Activity
1,Nc1n[nH]c2cc(-c3ccc(C(=O)NCCNC(=O)c4ccc(Cl)c(C(F)(F)F)c4)cc3)ccc12,Non-Toxic

# System: EA.hy 926
# Assay: Cytotoxicity against human EAhy926 cells upto 150 uM measured after 48 hrs by MTT assay
# Type: cell-based
# Details: ea.hy 926, 48 h
# In short: as §3
row,Compound,Activity
1,Nc1n[nH]c2cc(-c3ccc(C(=O)NCCNC(=O)c4ccc(Cl)c(C(F)(F)F)c4)cc3)ccc12,Non-Toxic

# Target: Bcr/Abl fusion protein (Homo sapiens) (UniProt P00519+P11274)
# Assay: Inhibition of BCR/ABL phosphorylation in human K562 cells measured after 4 hrs by Western blot analysis
# Type: cell-based
# Details: not given
# In short: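 K562 cells exposed to DMSO vehicle or drug for 4 h, lysed in SDS sample buffer, BCA-normalized; equal protein run on SDS-PAGE, transferred to PVDF, blocked in 5% milk/TBS-0.1% Tween-20. Probed overnight at 4 °C for Bcr-Abl, p-Bcr-Abl, actin; HRP secondaries 2 h at room temperature; ECL detection.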
row,inhibition,Compound
1,Dose-dependent effect,Nc1n[nH]c2cc(-c3ccc(C(=O)NCCNC(=O)c4ccc(Cl)c(C(F)(F)F)c4)cc3)ccc12
